According to ChEMBL document CHEMBL1157912, “Impact of nature and length of linker incorporated in agonists on toll-like receptor 9-mediated immune responses” (J Med Chem, 2010):
Activity calls are given as the source filed them. No cut-off for these calls is given here.

Tests used:
[1] = tested on: Mus musculus; assay: Immunostimulatory activity in C57BL/6 mouse assessed as increase in serum IL12 level at 1 mg/kg, sc after 2 hrs by ELISA; type: functional, organism-based; parameters: dose 1 mg/kg
Procedure, shortened: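 Female C57BL/6 mice (n=3) received a single subcutaneous agonist dose of 1 mg/kg. Blood was taken by retro-orbital bleeding 2 h later, and serum IL-12 was measured by sandwich ELISA. Values are the mean of three mice ± SD.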

[2] = biological target: T1, Toll-like receptor 9 (Homo sapiens) (UniProt Q9NR96); assay: Induction of TLR9-mediated immune stimulation in human PBMC assessed as IL6 production at 2 ug/ml after 24 hrs by luminex multiplex assay (RVb = 0.01 ng/ml)
T1 sequence (whole entry): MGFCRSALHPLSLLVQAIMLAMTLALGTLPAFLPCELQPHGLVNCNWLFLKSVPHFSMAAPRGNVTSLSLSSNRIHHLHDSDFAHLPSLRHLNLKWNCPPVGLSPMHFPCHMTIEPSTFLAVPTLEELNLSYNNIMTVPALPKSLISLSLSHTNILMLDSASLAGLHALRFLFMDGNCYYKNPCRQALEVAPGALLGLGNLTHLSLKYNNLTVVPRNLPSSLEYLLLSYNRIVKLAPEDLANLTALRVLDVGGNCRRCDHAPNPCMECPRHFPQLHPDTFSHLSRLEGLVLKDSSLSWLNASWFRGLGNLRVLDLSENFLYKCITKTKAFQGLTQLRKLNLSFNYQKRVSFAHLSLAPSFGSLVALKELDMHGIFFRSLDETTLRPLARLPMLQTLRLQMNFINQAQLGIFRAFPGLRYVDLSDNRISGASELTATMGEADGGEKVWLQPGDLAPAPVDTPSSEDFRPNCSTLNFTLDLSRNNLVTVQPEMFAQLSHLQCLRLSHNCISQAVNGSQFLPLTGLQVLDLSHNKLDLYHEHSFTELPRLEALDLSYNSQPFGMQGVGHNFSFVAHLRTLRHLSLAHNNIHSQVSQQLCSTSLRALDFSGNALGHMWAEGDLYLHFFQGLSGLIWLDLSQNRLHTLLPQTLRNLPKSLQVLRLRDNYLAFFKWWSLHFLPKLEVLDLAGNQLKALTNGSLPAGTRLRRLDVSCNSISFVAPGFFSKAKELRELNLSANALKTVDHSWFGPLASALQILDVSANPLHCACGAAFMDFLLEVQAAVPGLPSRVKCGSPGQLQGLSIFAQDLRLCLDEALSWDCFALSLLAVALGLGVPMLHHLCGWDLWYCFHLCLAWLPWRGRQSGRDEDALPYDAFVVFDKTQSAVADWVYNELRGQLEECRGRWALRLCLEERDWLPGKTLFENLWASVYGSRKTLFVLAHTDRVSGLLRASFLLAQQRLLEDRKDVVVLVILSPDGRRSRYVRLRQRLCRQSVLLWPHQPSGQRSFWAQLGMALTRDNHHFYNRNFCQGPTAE

[3] = biological target: T1, Toll-like receptor 9 (Homo sapiens); assay: Induction of TLR9-mediated immune stimulation in human PBMC assessed as IP10 production at 10 ug/ml after 24 hrs by luminex multiplex assay (RVb = 0.00 ng/ml)

SMILES: Cc1cn([C@H]2C[C@H](OCC(O)COP(=O)(S)O[C@H]3C[C@H](n4cc(C)c(=O)[nH]c4=O)O[C@@H]3COP(=O)(S)O[C@H]3[C@@H](O)[C@H](n4ccc(N)nc4=O)O[C@@H]3COP(=O)(S)O[C@H]3C[C@H](n4cc(C)c(=O)[nH]c4=O)O[C@@H]3COP(=O)(S)O[C@H]3C[C@H](n4cc(C)c(=O)[nH]c4=O)O[C@@H]3COP(=O)(S)O[C@H]3C[C@H](n4ccc5c(=O)[nH]c(N)nc54)O[C@@H]3COP(=O)(S)O[C@H]3[C@@H](O)[C@H](n4ccc(N)nc4=O)O[C@@H]3COP(=O)(S)O[C@H]3C[C@H](n4cc(C)c(=O)[nH]c4=O)O[C@@H]3COP(=O)(S)O[C@H]3[C@@H](O)[C@H](n4cnc5c(=O)[nH]c(N)nc54)O[C@@H]3COP(=O)(S)O[C@H]3C[C@H](n4cc(C)c(=O)[nH]c4=O)O[C@@H]3COP(=O)(S)O[C@H]3[C@@H](O)[C@H](n4ccc(N)nc4=O)O[C@@H]3COP(=O)(S)O[C@H]3C[C@H](n4cc(C)c(=O)[nH]c4=O)O[C@@H]3CO)[C@@H](COP(=O)(S)O[C@H]3[C@@H](O)[C@H](n4ccc(N)nc4=O)O[C@@H]3COP(=O)(S)O[C@H]3C[C@H](n4cc(C)c(=O)[nH]c4=O)O[C@@H]3COP(=O)(S)O[C@H]3C[C@H](n4cc(C)c(=O)[nH]c4=O)O[C@@H]3COP(=O)(S)O[C@H]3C[C@H](n4ccc5c(=O)[nH]c(N)nc54)O[C@@H]3COP(=O)(S)O[C@H]3[C@@H](O)[C@H](n4ccc(N)nc4=O)O[C@@H]3COP(=O)(S)O[C@H]3C[C@H](n4cc(C)c(=O)[nH]c4=O)O[C@@H]3COP(=O)(S)O[C@H]3[C@@H](O)[C@H](n4cnc5c(=O)[nH]c(N)nc54)O[C@@H]3COP(=O)(S)O[C@H]3C[C@H](n4cc(C)c(=O)[nH]c4=O)O[C@@H]3COP(=O)(S)O[C@H]3[C@@H](O)[C@H](n4ccc(N)nc4=O)O[C@@H]3COP(=O)(S)O[C@H]3C[C@H](n4cc(C)c(=O)[nH]c4=O)O[C@@H]3CO)O2)c(=O)[nH]c1=O (some centres not stated)
- Activity [1]: Active
- Activity [2]: 0.36 ng/mL
- Activity [3]: 0.01 ng/mL

SMILES: Cc1cn([C@H]2C[C@H](OCCC(O)CCOP(=O)(S)O[C@H]3C[C@H](n4cc(C)c(=O)[nH]c4=O)O[C@@H]3COP(=O)(S)O[C@H]3[C@@H](O)[C@H](n4ccc(N)nc4=O)O[C@@H]3COP(=O)(S)O[C@H]3C[C@H](n4cc(C)c(=O)[nH]c4=O)O[C@@H]3COP(=O)(S)O[C@H]3C[C@H](n4cc(C)c(=O)[nH]c4=O)O[C@@H]3COP(=O)(S)O[C@H]3C[C@H](n4ccc5c(=O)[nH]c(N)nc54)O[C@@H]3COP(=O)(S)O[C@H]3[C@@H](O)[C@H](n4ccc(N)nc4=O)O[C@@H]3COP(=O)(S)O[C@H]3C[C@H](n4cc(C)c(=O)[nH]c4=O)O[C@@H]3COP(=O)(S)O[C@H]3[C@@H](O)[C@H](n4cnc5c(=O)[nH]c(N)nc54)O[C@@H]3COP(=O)(S)O[C@H]3C[C@H](n4cc(C)c(=O)[nH]c4=O)O[C@@H]3COP(=O)(S)O[C@H]3[C@@H](O)[C@H](n4ccc(N)nc4=O)O[C@@H]3COP(=O)(S)O[C@H]3C[C@H](n4cc(C)c(=O)[nH]c4=O)O[C@@H]3CO)[C@@H](COP(=O)(S)O[C@H]3[C@@H](O)[C@H](n4ccc(N)nc4=O)O[C@@H]3COP(=O)(S)O[C@H]3C[C@H](n4cc(C)c(=O)[nH]c4=O)O[C@@H]3COP(=O)(S)O[C@H]3C[C@H](n4cc(C)c(=O)[nH]c4=O)O[C@@H]3COP(=O)(S)O[C@H]3C[C@H](n4ccc5c(=O)[nH]c(N)nc54)O[C@@H]3COP(=O)(S)O[C@H]3[C@@H](O)[C@H](n4ccc(N)nc4=O)O[C@@H]3COP(=O)(S)O[C@H]3C[C@H](n4cc(C)c(=O)[nH]c4=O)O[C@@H]3COP(=O)(S)O[C@H]3[C@@H](O)[C@H](n4cnc5c(=O)[nH]c(N)nc54)O[C@@H]3COP(=O)(S)O[C@H]3C[C@H](n4cc(C)c(=O)[nH]c4=O)O[C@@H]3COP(=O)(S)O[C@H]3[C@@H](O)[C@H](n4ccc(N)nc4=O)O[C@@H]3COP(=O)(S)O[C@H]3C[C@H](n4cc(C)c(=O)[nH]c4=O)O[C@@H]3CO)O2)c(=O)[nH]c1=O (some centres not stated)
- Activity [1]: Active
- Activity [2]: 0.31 ng/mL
- Activity [3]: 0.02 ng/mL

SMILES: Cc1cn([C@H]2C[C@H](O[C@H]3C[C@@H](O)C[C@@H](OP(=O)(S)O[C@H]4C[C@H](n5cc(C)c(=O)[nH]c5=O)O[C@@H]4COP(=O)(S)O[C@H]4[C@@H](O)[C@H](n5ccc(N)nc5=O)O[C@@H]4COP(=O)(S)O[C@H]4C[C@H](n5cc(C)c(=O)[nH]c5=O)O[C@@H]4COP(=O)(S)O[C@H]4C[C@H](n5cc(C)c(=O)[nH]c5=O)O[C@@H]4COP(=O)(S)O[C@H]4C[C@H](n5ccc6c(=O)[nH]c(N)nc65)O[C@@H]4COP(=O)(S)O[C@H]4[C@@H](O)[C@H](n5ccc(N)nc5=O)O[C@@H]4COP(=O)(S)O[C@H]4C[C@H](n5cc(C)c(=O)[nH]c5=O)O[C@@H]4COP(=O)(S)O[C@H]4[C@@H](O)[C@H](n5cnc6c(=O)[nH]c(N)nc65)O[C@@H]4COP(=O)(S)O[C@H]4C[C@H](n5cc(C)c(=O)[nH]c5=O)O[C@@H]4COP(=O)(S)O[C@H]4[C@@H](O)[C@H](n5ccc(N)nc5=O)O[C@@H]4COP(=O)(S)O[C@H]4C[C@H](n5cc(C)c(=O)[nH]c5=O)O[C@@H]4CO)C3)[C@@H](COP(=O)(S)O[C@H]3[C@@H](O)[C@H](n4ccc(N)nc4=O)O[C@@H]3COP(=O)(S)O[C@H]3C[C@H](n4cc(C)c(=O)[nH]c4=O)O[C@@H]3COP(=O)(S)O[C@H]3C[C@H](n4cc(C)c(=O)[nH]c4=O)O[C@@H]3COP(=O)(S)O[C@H]3C[C@H](n4ccc5c(=O)[nH]c(N)nc54)O[C@@H]3COP(=O)(S)O[C@H]3[C@@H](O)[C@H](n4ccc(N)nc4=O)O[C@@H]3COP(=O)(S)O[C@H]3C[C@H](n4cc(C)c(=O)[nH]c4=O)O[C@@H]3COP(=O)(S)O[C@H]3[C@@H](O)[C@H](n4cnc5c(=O)[nH]c(N)nc54)O[C@@H]3COP(=O)(S)O[C@H]3C[C@H](n4cc(C)c(=O)[nH]c4=O)O[C@@H]3COP(=O)(S)O[C@H]3[C@@H](O)[C@H](n4ccc(N)nc4=O)O[C@@H]3COP(=O)(S)O[C@H]3C[C@H](n4cc(C)c(=O)[nH]c4=O)O[C@@H]3CO)O2)c(=O)[nH]c1=O (some centres not stated)
- Activity [1]: Active
- Activity [2]: 0.3 ng/mL
- Activity [3]: 0.03 ng/mL

SMILES: Cc1cn([C@H]2C[C@H](OCCOCCOCCOCCOCCOCCOP(=O)(S)O[C@H]3C[C@H](n4cc(C)c(=O)[nH]c4=O)O[C@@H]3COP(=O)(S)O[C@H]3[C@@H](O)[C@H](n4ccc(N)nc4=O)O[C@@H]3COP(=O)(S)O[C@H]3C[C@H](n4cc(C)c(=O)[nH]c4=O)O[C@@H]3COP(=O)(S)O[C@H]3C[C@H](n4cc(C)c(=O)[nH]c4=O)O[C@@H]3COP(=O)(S)O[C@H]3C[C@H](n4ccc5c(=O)[nH]c(N)nc54)O[C@@H]3COP(=O)(S)O[C@H]3[C@@H](O)[C@H](n4ccc(N)nc4=O)O[C@@H]3COP(=O)(S)O[C@H]3C[C@H](n4cc(C)c(=O)[nH]c4=O)O[C@@H]3COP(=O)(S)O[C@H]3[C@@H](O)[C@H](n4cnc5c(=O)[nH]c(N)nc54)O[C@@H]3COP(=O)(S)O[C@H]3C[C@H](n4cc(C)c(=O)[nH]c4=O)O[C@@H]3COP(=O)(S)O[C@H]3[C@@H](O)[C@H](n4ccc(N)nc4=O)O[C@@H]3COP(=O)(S)O[C@H]3C[C@H](n4cc(C)c(=O)[nH]c4=O)O[C@@H]3CO)[C@@H](COP(=O)(S)O[C@H]3[C@@H](O)[C@H](n4ccc(N)nc4=O)O[C@@H]3COP(=O)(S)O[C@H]3C[C@H](n4cc(C)c(=O)[nH]c4=O)O[C@@H]3COP(=O)(S)O[C@H]3C[C@H](n4cc(C)c(=O)[nH]c4=O)O[C@@H]3COP(=O)(S)O[C@H]3C[C@H](n4ccc5c(=O)[nH]c(N)nc54)O[C@@H]3COP(=O)(S)O[C@H]3[C@@H](O)[C@H](n4ccc(N)nc4=O)O[C@@H]3COP(=O)(S)O[C@H]3C[C@H](n4cc(C)c(=O)[nH]c4=O)O[C@@H]3COP(=O)(S)O[C@H]3[C@@H](O)[C@H](n4cnc5c(=O)[nH]c(N)nc54)O[C@@H]3COP(=O)(S)O[C@H]3C[C@H](n4cc(C)c(=O)[nH]c4=O)O[C@@H]3COP(=O)(S)O[C@H]3[C@@H](O)[C@H](n4ccc(N)nc4=O)O[C@@H]3COP(=O)(S)O[C@H]3C[C@H](n4cc(C)c(=O)[nH]c4=O)O[C@@H]3CO)O2)c(=O)[nH]c1=O (some centres not stated)
- Activity [1]: inactive
- Activity [2]: 0.16 ng/mL
- Activity [3]: 0.04 ng/mL
